Legend:
[1] = Cmax in rat assessed as NOAEL at 200 mg/kg/day, po administered as repeated dose for 6 days; type: ADME, organism-based; set-up: route oral, dose 200 mg/kg/day, time 6 day; settings: in vivo
[2] = […] clearance in nonhuman primate; type: ADME; settings: primates
[3] = […] clearance in rat at 1 mg/kg, iv and 5 mg/kg, po; type: ADME, organism-based; settings: in vivo
[4] = Stability in dog liver microsomes assessed as extraction ratio; type: ADME, Canis lupus familiaris, Microsome; settings: read-out: ERH
[5] = Cmax in dog assessed as NOAEL at 25 mg/kg, po administered for 6 days; type: ADME, organism-based, Canis lupus familiaris; set-up: route oral, dose 25 mg/kg, time 6 day; settings: in vivo
How it was run: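 Six-day dog toxicology study with oral dosing; NOAEL-level Cmax; exposures compared between sexes and between day 0 and day 5.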

[6] = AUC (0 to 24 hrs) in mouse assessed as NOAEL at 200 mg/kg/day, po administered as repeated dose for 13 days; type: ADME, organism-based; set-up: route oral, dose 200 mg/kg/day, time 13 day; settings: in vivo
[7] = AUC in rat assessed as NOAEL at 250 mg/kg, po administered as repeated dose for 5 days; type: ADME, organism-based; set-up: time 5 day, dose 250 mg/kg; settings: in vivo
[8] = AUC (0 to 24 hrs) in mouse assessed as NOAEL at 200 mg/kg/day, po measured after immediately administered; type: ADME, organism-based; set-up: route oral, dose 200 mg/kg/day, time 13 day; settings: in vivo
[9] = Cmax in human at 50 mg/day; type: ADME; set-up: dose 50 mg
[10] = Volume of distribution at steady state in mouse at 1 mg/kg, iv and 5 mg/kg, po; type: ADME, organism-based; settings: in vivo, read-out: Vdss
[11] = Stability in mouse liver microsomes assessed as extraction ratio; type: ADME, Microsome; settings: read-out: ERH
[12] = target: T1, Orexin/Hypocretin receptor type 1 (Homo sapiens, UniProt O43613); assay: Binding affinity to human […]
T1 sequence (O43613 whole entry): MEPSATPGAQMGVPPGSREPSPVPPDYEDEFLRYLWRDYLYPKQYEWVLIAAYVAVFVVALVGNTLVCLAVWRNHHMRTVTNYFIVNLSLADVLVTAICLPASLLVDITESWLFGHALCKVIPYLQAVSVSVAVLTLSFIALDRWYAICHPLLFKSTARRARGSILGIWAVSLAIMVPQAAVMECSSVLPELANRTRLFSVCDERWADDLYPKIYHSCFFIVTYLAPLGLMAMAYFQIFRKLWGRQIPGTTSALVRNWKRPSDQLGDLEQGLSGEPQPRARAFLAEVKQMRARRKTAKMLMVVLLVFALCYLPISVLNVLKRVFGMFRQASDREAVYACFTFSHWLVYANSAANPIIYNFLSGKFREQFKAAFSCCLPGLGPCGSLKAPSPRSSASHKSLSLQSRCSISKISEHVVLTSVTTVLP

[13] = Protein binding in human plasma assessed as free fraction; type: ADME, cell-free
[14] = Cmax in rat at 1 mg/kg, iv and 5 mg/kg, po; type: ADME, organism-based; set-up: dose 5 mg/kg; settings: in vivo
[15] = Cmax in rat assessed as NOAEL at 250 mg/kg, po administered as repeated dose for 5 days; type: ADME, organism-based; set-up: route oral, dose 250 mg/kg, time 5 day; settings: in vivo
[16] = Permeability across apical to basolateral side in MDCK cells; type: ADME, cell-based, Canis lupus familiaris; settings: dog
[17] = Oral bioavailability in primate at 5 mg/kg; type: ADME, organism-based; settings: primates, in vivo
[18] = Stability in human liver microsomes assessed as extraction ratio; type: ADME, Microsome; settings: read-out: ERH
How it was run: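 Metabolic stability in human or rat liver microsomes, expressed as extraction ratios.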

[19] = Clearance in mouse at 1 mg/kg, iv and 5 mg/kg, po; type: ADME, organism-based; settings: in vivo
[20] = Oral bioavailability in rat at 5 mg/kg; type: ADME, organism-based; settings: in vivo
[21] = target: T2, Orexin receptor type 2 (Homo sapiens, UniProt O43614); assay: Binding affinity to human OX2R
T2 sequence (O43614 whole entry): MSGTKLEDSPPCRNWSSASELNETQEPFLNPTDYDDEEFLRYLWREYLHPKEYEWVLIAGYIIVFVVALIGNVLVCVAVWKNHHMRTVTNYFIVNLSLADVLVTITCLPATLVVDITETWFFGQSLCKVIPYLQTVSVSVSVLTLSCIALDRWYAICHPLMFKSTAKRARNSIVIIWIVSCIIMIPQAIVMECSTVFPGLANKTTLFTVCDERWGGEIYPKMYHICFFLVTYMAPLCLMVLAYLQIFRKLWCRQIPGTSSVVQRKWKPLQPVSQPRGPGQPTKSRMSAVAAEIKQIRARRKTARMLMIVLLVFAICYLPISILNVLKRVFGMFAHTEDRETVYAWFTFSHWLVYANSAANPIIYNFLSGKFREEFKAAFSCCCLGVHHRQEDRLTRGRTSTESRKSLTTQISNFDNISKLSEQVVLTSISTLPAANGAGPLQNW

[22] = Ex vivo receptor occupancy at OX1R in Sprague-Dawley rat brain tenia tecta using [3H]SB-674042 labelling at 10 mg/kg, po measured after 2 hrs by autoradiography; type: functional
How it was run: (§1)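 Rats received a single oral dose, and OX1R occupancy was measured by ex vivo binding autoradiography in brain tenia tecta sections at 0.5, 2 and 6 h after dosing. Occupancy is expressed as percent. Brain and plasma drug levels (ng/mL) were also sampled at the 0.5 h time point.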

[23] = Ex vivo receptor occupancy at OX1R in Sprague-Dawley rat brain tenia tecta using [3H]SB-674042 labelling at 10 mg/kg, po measured after 6 hrs by autoradiography; type: functional; how it was run: as §1
[24] = Cmax in mouse at 1 mg/kg, iv and 5 mg/kg, po; type: ADME, organism-based; set-up: dose 5 mg/kg; settings: in vivo

Question: With O=C(c1cccc(F)c1-c1ncccn1)N1[C@@H]2CC[C@H]1[C@H](Nc1cnc(C(F)(F)F)cn1)C2 as the compound, how does the Cmax [1] read?
Answer: The Cmax was 8800 ng/mL.

Question: And the CLint scaled [2]?
Answer: Its CLint scaled is 13 mL/min/kg.

Question: And the clearance [3]?
Answer: Its clearance is 17 mL/min/kg.

Question: And the hepatic extraction ratio [4]?
Answer: The hepatic extraction ratio was less than 0.3.

Question: What about the Cmax [5] of the same compound?
Answer: Its Cmax is 15100 ng/mL.

Question: And the AUC at 312 h [6]?
Answer: The AUC at 312 h was 84.1 µg·h/mL.

Question: And the AUC at 120 h [7]?
Answer: Its AUC at 120 h is 101 µg·h/mL.

Question: And the AUC at 312 h [8]?
Answer: The AUC at 312 h was 225 µg·h/mL.

Question: And the Cmax [9]?
Answer: The Cmax was 537 ng/mL.

Question: What about the Vd [10] of the same compound?
Answer: Its Vd is 1.1 L/kg.

Question: What about the hepatic extraction ratio [11] of the same compound?
Answer: Its hepatic extraction ratio is 0.4.

Question: And the Ki [12]?
Answer: Its Ki is 0.016 µM.

Question: And the fraction unbound [13]?
Answer: Its fraction unbound is 0.2.

Question: What about the Cmax [14] of the same compound?
Answer: Its Cmax is 1370 ng/mL.

Question: What about the Cmax [15] of the same compound?
Answer: The Cmax was 15000 ng/mL.

Question: And the Papp A→B [16]?
Answer: The Papp A→B was 1.95 ×10⁻⁶ cm/s.

Question: What about the bioavailability [17] of the same compound?
Answer: Its bioavailability is 22%.

Question: What about the hepatic extraction ratio [18] of the same compound?
Answer: The hepatic extraction ratio was less than 0.3.

Question: And the clearance [19]?
Answer: The clearance was 21 mL/min/kg.

Question: And the bioavailability [20]?
Answer: Its bioavailability is 119%.

Question: And the Ki [21]?
Answer: Its Ki is 0.7 µM.

Question: And the Activity [22]?
Answer: Its Activity is 41%.

Question: And the Activity [23]?
Answer: Its Activity is 17%.

Question: What about the Cmax [24] of the same compound?
Answer: Its Cmax is 1500 ng/mL.
